# Measured values from ChEMBL document CHEMBL1123812, “Pyrroloisoquinoline antidepressants. 2. In-depth exploration of structure-activity relationships” (J Med Chem, 1987).
# Active and inactive are the calls of the source.
# Tests used:
# [1] = test system: Mus musculus; test: Ability to antagonise intraperitoneal dose; inactive (<10% antagonism) at 30 mg/kg is represented as I-30.; assay type: functional, organism-based; design: dose 30 mg/kg
# How it was run: (§1)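 Nonfasted male Swiss Webster mice, 18–24 g, ten per dose level and in saline controls. Test compound given ip 30 min before tetrabenazine 32 mg/kg ip; dose expressed as free base. Motor activity and ptosis scored. Control response ≤90% corrected by Abbott's formula.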
# [2] = test system: Mus musculus; test: Ability to antagonise intraperitoneal dose; inactive (<10% antagonism) at 30 mgjkg is represented as I-30.; assay type: functional, organism-based; how it was run: as §1
# [3] = species on record: Rattus norvegicus; test: Ability to inhibit the uptake of tritiated dopamine (DA) 1 uM concentration; assay type: functional
# How it was run: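 Rat brain synaptosomal [3H]dopamine uptake: striatal P2 fraction, test compound at 1.00 μM. Preincubated at 37 °C, then 50–300 nM [3H]DA for 3 min. Blanks on ice. Filtration and scintillation counting; percent inhibition of control uptake.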
# [4] = biological target: Norepinephrine transporter (Rattus norvegicus) (UniProt Q9WTR4); test: Ability to inhibit the uptake of [3H]norepinephrine (NE) 0.1 uM concentration at rat brain synaptosomes; assay type: functional, subcellular
# How it was run: (§2)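 Male Wistar rat brain synaptosomes (P2 fraction): hypothalamus for NE, striatum for DA, cerebral cortex for 5-HT. Buffer is Tris- or HEPES-buffered salt medium with glucose, ascorbate and nialamide, pH 7.4 at 37 °C. Preincubated 10 min at 37 °C with compound. Uptake started with [3H]NE 100–300 nM, [3H]DA 50–300 nM or [3H]5-HT 100–200 nM, incubated 3 min (DA) or 6–10 min (NE, 5-HT). Blanks held on ice. Filtered, counted by scintillation.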
# [5] = biological target: Sodium-dependent serotonin transporter (Rattus norvegicus) (UniProt P31652); test: Ability to inhibit the uptake of [3H]- serotonin(5-HT) 0.1 uM concentration at rat brain synaptosomes; assay type: functional, subcellular; how it was run: as §2
# [6] = species on record: Mus musculus; test: Gross behavioral effects ascertained in mice; C indicates overt convulsant; assay type: functional, organism-based
# How it was run: (§3)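 Male Swiss Webster mice, 18–24 g, three per dose, given ip doses of 1, 3, 10, 30, 100 and 300 mg/kg. Observed for gross behavior and held for 4 days. Scored as weak (W), stimulant (S), depressant (D) or convulsant (C).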
# [7] = biological target: D(1A) dopamine receptor (Rattus norvegicus) (UniProt P18901); test: Binding affinity towards Dopamine receptor D1 at 1.0 uM concentration
# How it was run: (§4)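 Rat brain crude synaptic membranes in 20 mM NaHEPES pH 7.5. Ligands: α1 cortex […] 0.4 nM, nonspecific with (-)-NE 100 μM, 30 min at 25 °C. […] D2 striatum [3H]spiperone 0.05 nM with (+)-butaclamol 1 μM, 45 min at 37 °C. S1 cortex [3H]5-HT 1 nM plus glutathione and MgCl2, with 5-HT 10 μM, 20 min at 37 °C. […] Samples filtered on GF/B and counted.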
# [8] = species on record: Mus musculus; test: Antagonism of tetrabenazine (TBZ)-induced depression in mice measured for ptosis; assay type: functional; how it was run: as §1
# [9] = species on record: Mus musculus; test: Antagonism of tetrabenazine (TBZ)-induced depression measured in mice by motor activity; assay type: functional; how it was run: as §1
# [10] = species on record: Mus musculus; test: Gross behavioral effects ascertained in mice; W indicates weak stimulant or depressant activity of little significance.; assay type: functional, organism-based; how it was run: as §3
# [11] = biological target: Norepinephrine transporter (Rattus norvegicus, UniProt Q9WTR4); test: Inhibition of uptake of tritiated norepinephrine (NE) in rat synaptosomes; assay type: subcellular, Brain
# [12] = biological target: Serotonin 2 (5-HT2) receptor (Rattus norvegicus, UniProt P30994+P08909+P14842); test: Binding affinity towards 5-hydroxytryptamine 2 receptor; assay type: protein assay
# [13] = biological target: D(2) dopamine receptor (Rattus norvegicus, UniProt P61169); test: Binding affinity towards Dopamine receptor D2
# [14] = biological target: T1, Adrenergic receptor alpha-1 (Rattus norvegicus, UniProt P15823+P23944+P43140); test: Binding affinity towards alpha-1 adrenergic receptor; assay type: protein assay
# T1 sequence (P15823 whole entry): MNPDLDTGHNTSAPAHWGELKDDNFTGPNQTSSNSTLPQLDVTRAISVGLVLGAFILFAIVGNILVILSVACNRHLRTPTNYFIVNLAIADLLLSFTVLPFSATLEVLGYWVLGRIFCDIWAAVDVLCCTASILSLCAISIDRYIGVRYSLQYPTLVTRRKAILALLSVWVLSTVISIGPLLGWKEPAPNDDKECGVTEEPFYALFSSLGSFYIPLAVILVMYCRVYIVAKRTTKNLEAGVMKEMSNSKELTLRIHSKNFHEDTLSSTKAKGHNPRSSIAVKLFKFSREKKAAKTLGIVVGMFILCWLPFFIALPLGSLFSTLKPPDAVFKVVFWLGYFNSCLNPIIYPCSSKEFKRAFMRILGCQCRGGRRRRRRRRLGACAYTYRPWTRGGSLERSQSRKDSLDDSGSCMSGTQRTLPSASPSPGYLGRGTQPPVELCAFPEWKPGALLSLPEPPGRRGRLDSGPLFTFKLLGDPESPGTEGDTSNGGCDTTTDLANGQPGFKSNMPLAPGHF
# T1 sequence (P23944 whole entry): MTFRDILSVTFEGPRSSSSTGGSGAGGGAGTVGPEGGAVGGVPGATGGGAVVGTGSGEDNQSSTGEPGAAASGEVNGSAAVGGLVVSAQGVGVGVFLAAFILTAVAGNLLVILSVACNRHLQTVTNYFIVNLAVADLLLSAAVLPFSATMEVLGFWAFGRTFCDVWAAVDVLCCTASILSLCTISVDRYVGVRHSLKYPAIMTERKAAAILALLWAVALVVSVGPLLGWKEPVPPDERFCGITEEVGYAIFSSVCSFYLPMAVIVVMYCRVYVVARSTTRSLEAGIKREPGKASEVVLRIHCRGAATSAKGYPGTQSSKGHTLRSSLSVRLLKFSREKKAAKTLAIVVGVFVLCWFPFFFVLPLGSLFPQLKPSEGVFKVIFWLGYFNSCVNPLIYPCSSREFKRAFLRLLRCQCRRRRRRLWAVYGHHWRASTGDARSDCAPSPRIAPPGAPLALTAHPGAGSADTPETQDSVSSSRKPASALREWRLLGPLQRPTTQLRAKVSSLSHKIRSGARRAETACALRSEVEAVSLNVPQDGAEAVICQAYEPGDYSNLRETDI
# T1 sequence (P43140 whole entry): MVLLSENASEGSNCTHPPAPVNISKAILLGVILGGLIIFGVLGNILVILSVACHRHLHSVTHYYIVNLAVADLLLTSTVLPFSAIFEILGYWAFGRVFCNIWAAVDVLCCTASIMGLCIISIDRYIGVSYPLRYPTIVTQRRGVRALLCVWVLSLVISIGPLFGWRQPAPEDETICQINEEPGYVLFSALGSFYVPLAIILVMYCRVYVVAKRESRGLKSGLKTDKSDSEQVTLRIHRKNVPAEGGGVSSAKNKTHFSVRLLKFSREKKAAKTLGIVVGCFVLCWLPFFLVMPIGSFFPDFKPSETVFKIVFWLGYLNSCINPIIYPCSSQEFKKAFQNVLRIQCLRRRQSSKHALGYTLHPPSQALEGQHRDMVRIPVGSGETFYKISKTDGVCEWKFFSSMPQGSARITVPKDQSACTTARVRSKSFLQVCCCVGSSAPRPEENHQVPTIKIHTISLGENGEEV
# [15] = biological target: D(1A) dopamine receptor (Rattus norvegicus, UniProt P18901); test: Binding affinity towards Dopamine receptor D1
# [16] = biological target: D(2) dopamine receptor (Rattus norvegicus) (UniProt P61169); test: Binding affinity towards dopamine receptor D2 at 1.0 uM concentration; how it was run: as §4
# [17] = species on record: Rattus norvegicus; test: Ability to inhibit the uptake of tritiated norepinephrine (NE) at 0.1 uM concentration; assay type: functional; how it was run: as §2
# [18] = biological target: Sodium-dependent serotonin transporter (Rattus norvegicus) (UniProt P31652); test: Inhibition of tritiated serotonin(5-HT) uptake at 0.1 uM concentration; assay type: functional; how it was run: as §2
# [19] = biological target: Sodium-dependent dopamine transporter (Rattus norvegicus) (UniProt P23977); test: Inhibition of tritiated dopamine (DA) uptake at 0.1 uM concentration; assay type: functional; how it was run: as §2
# [20] = biological target: Serotonin 1 (5-HT1) receptor (Rattus norvegicus) (UniProt P28564+P30940+P19327+P28565); test: Binding affinity towards serotonin S1 receptor at 1.0 uM; assay type: protein assay; how it was run: as §4
# [21] = biological target: Sodium-dependent dopamine transporter (Rattus norvegicus, UniProt P23977); test: Inhibition of the uptake of tritiated dopamine (DA) in rat synaptosomes; assay type: subcellular, Brain
# [22] = biological target: Adrenergic receptor alpha-1 (Rattus norvegicus) (UniProt P15823+P23944+P43140); test: Binding affinity towards alpha-1 adrenergic receptor at 1.0 uM concentration; assay type: protein assay; how it was run: as §4
# [23] = species on record: Mus musculus; test: Gross behavioral effects ascertained in mice; D indicates significant depressant properties.; assay type: functional, organism-based
# How it was run: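 Male Swiss Webster albino mice, 18–24 g, three per dose, given ip 1, 3, 10, 30, 100 and 300 mg/kg. Gross behaviour observed and held 4 days. Estimated LD50 range from lethality count on day 4. Scored as weak stimulant/depressant, significant stimulant, significant depressant or overt convulsant.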
# [24] = biological target: Serotonin 1 (5-HT1) receptor (Rattus norvegicus, UniProt P28564+P30940+P19327+P28565); test: Binding affinity towards serotonin S1 receptor; assay type: protein assay; how it was run: as §4
# [25] = biological target: Muscarinic acetylcholine receptor (Rattus norvegicus) (UniProt P08482+P08483+P08485+P08911+P10980); test: Binding affinity towards Muscarinic acetylcholine receptor at 1.0 uM concentration; assay type: protein assay
# [26] = biological target: Adrenergic receptor alpha-2 (Rattus norvegicus) (UniProt P22086+P19328+P22909); test: Binding affinity towards alpha-2 adrenergic receptor at 1.0 uM concentration; assay type: protein assay
# Sequence of Sodium-dependent serotonin transporter (Rattus norvegicus) (P31652 whole entry): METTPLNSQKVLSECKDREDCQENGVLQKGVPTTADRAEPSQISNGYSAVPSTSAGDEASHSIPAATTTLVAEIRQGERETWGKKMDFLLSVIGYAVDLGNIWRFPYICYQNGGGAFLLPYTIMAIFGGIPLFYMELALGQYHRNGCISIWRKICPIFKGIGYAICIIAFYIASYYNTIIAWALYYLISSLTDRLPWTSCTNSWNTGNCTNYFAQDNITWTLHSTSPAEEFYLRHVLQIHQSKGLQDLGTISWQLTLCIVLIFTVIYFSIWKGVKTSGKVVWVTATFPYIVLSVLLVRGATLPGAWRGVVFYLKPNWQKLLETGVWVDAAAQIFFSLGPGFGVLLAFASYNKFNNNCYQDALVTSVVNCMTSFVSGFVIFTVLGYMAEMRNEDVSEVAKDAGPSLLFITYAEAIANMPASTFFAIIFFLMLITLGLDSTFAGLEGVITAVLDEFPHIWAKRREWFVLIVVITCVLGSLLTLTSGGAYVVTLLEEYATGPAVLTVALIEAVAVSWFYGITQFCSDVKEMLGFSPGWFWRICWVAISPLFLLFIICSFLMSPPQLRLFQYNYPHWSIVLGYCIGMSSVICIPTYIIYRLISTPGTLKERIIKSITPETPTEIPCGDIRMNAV
# Sequence of Sodium-dependent dopamine transporter (P23977 whole entry): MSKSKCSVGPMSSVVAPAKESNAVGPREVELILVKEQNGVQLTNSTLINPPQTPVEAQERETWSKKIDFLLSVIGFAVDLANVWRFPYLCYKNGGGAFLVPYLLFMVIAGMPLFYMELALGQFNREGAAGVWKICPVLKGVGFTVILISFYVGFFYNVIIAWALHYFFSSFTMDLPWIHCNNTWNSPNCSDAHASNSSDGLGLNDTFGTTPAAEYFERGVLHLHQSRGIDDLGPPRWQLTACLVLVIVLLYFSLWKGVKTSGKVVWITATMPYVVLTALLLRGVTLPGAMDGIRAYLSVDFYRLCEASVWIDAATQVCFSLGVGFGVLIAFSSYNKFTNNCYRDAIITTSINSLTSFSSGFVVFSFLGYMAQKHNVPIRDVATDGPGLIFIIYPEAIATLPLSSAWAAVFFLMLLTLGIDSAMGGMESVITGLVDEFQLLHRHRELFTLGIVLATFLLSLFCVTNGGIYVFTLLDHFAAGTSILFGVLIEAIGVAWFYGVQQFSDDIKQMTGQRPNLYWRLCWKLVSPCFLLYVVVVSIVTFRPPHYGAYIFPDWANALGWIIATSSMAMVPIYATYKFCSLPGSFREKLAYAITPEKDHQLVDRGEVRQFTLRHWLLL
# Sequence of Norepinephrine transporter (Q9WTR4 whole entry): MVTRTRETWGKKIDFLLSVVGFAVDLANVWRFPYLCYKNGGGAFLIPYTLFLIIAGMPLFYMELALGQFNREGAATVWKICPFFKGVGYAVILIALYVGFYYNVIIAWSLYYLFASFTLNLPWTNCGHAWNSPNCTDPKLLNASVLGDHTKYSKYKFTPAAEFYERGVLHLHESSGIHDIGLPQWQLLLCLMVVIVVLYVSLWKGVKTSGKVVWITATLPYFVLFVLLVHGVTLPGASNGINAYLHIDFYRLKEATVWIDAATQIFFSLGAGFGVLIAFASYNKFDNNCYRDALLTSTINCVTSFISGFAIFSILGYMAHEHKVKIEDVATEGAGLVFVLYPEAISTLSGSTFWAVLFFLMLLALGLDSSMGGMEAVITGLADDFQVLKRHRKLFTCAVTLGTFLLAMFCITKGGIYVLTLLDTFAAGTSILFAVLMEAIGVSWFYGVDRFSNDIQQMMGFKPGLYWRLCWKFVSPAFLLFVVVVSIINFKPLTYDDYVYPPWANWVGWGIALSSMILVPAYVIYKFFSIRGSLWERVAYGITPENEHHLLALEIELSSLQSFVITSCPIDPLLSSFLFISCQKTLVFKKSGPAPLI
# Sequence of Norepinephrine transporter (Rattus norvegicus) (Q9WTR4 as listed by the source): as the sequence (Q9WTR4 whole entry) above
# Sequence of D(2) dopamine receptor (Rattus norvegicus) (P61169 whole entry): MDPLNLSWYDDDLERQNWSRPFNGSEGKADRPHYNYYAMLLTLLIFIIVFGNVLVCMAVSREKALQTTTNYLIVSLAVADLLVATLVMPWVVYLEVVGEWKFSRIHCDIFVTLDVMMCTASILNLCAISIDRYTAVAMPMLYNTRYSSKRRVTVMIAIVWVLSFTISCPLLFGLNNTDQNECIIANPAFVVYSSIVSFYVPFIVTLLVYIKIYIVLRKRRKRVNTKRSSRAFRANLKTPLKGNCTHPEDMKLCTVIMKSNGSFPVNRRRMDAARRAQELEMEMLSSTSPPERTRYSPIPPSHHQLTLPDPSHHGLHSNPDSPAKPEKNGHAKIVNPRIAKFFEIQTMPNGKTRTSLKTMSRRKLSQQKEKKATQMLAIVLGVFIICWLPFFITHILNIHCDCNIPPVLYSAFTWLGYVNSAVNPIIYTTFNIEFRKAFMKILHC
# Sequence of D(2) dopamine receptor (P61169 whole entry): as above
# Sequence of D(1A) dopamine receptor (Rattus norvegicus) (P18901 whole entry): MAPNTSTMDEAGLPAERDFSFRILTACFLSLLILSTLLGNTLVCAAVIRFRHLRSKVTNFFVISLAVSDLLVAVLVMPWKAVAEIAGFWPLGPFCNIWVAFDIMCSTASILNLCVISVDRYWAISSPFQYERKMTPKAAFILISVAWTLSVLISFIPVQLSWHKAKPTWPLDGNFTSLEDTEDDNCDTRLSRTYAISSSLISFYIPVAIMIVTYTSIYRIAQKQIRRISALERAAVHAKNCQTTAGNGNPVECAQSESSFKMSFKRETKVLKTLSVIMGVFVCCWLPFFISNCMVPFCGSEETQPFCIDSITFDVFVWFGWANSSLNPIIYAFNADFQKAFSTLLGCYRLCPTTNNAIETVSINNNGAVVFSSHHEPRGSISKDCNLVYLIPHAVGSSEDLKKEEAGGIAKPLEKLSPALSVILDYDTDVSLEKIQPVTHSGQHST
# Sequence of Sodium-dependent dopamine transporter (Rattus norvegicus) (P23977 whole entry): as the sequence (P23977 whole entry) above
# Sequence of D(1A) dopamine receptor (P18901 whole entry): as the sequence (P18901 whole entry) above
SMILES,Inhibition [3] [%],inhibition [4] [%],inhibition [5] [%],"ED50 ([8]; Mus musculus, read-out: ED50) [mg/kg]","ED50 ([9]; Mus musculus, read-out: ED50) [mg/kg]",behavior [10],Ki [11] [nM],Ki [21] [nM],further results
c1ccc([C@H]2CN3CC[C@@H]4CCCC[C@@]43c3ccccc32)cc1,17,3,9,,,,,,ED50 [1]: inactive; ED50 [2]: inactive; behavior [6]: Overt convulsant
Fc1ccc([C@@H]2CN3CCC[C@@H]3c3ccccc32)cc1,,,,~0.2,~0.2,Partial stimulant,1.4,,inhibition [7]: 56%
CSc1ccc([C@@H]2CN3CCC[C@@H]3c3ccccc32)cc1 (stereo in doubt; (+)-48b),,,,,,,,,Ki [12]: 142 nM; Ki [13]: 1030 nM; Ki [14]: 274 nM
C[C@@]12CCCN1C[C@@H](c1ccccc1)c1ccccc12,25,2,23,,,,,,ED50 [1]: inactive; ED50 [2]: inactive; behavior [6]: Overt convulsant
Br.Oc1cc2c(cc1O)[C@@H]1CCCN1C[C@H]2c1ccccc1,,,,> 60,> 60,Partial stimulant,,,Ki [15]: 64 nM; inhibition [16]: 19%; Inhibition [17]: 35%; inhibition [18]: 0%; inhibition [19]: 22%
Br.C[C@@]1(c2ccccc2)CN2CCC[C@H]2c2ccccc21,50,19,14,16.2,22.5,Weak,,,
COc1ccc2c(c1)CN(C)CC2c1ccc(Cl)c(Cl)c1 (centres undefined) [DICLOFENSINE],,,,,,,8.8,10.9,Ki [12]: 37 nM; inhibition [7]: 38%; inhibition [16]: 27%; inhibition [20]: 33%; inhibition [22]: -6%
Br.COc1ccc2c(c1)[C@@H]1CCCN1C[C@H]2c1ccccc1,,,,8,~40,,20.9,38.9,behavior [23]: Significant depressant; inhibition [18]: 21%
Br.c1ccc([C@H]2Cc3ccccc3[C@@H]3CCCN23)cc1,36,11,-9,~3,~30,Weak,,,
Br.CC(=O)Nc1ccc([C@@H]2CN3CCC[C@@H]3c3ccccc32)cc1,,,,0.042,0.037,,,,behavior [23]: Significant depressant
FC(F)(F)c1cccc([C@@H]2CN3CCC[C@@H]3c3ccccc32)c1 (stereo in doubt; 37b),,,,0.58,0.78,,0.95,54.3,Ki [12]: 602 nM; Ki [13]: 2220 nM; Ki [14]: 213 nM
Br.Clc1ccccc1[C@@H]1CN2CCC[C@@H]2c2ccccc21 (stereo in doubt; 24b),,,,,,,,35.9,Ki [13]: 415 nM; ED50 [8]: 0.44 mg/kg; ED50 [9]: 1.6 mg/kg; Ki [24]: 1680 nM; Ki [14]: 163 nM
COc1cccc([C@@H]2CN3CCC[C@@H]3c3ccccc32)c1,,,,0.07,~0.2,Partial stimulant,0.65,15.8,inhibition [7]: 40%; inhibition [16]: 27%; inhibition [25]: 1%; inhibition [22]: 87%; inhibition [26]: 37%
